What all share (assay type): cell-based
Data set [1] deals with panel of Plasmodium falciparum malaria parasites. The note with it: for antimalarial activity against all tested strains (in words): D6, Dd2, 7G8 strains; for therapeutic index (the ratio of cytotoxicity to antimalarial therapeutic efficacy): HepG2 cytotoxicity vs antimalarial IC50.
Data set [2] has as its system Plasmodium falciparum 7G8 (MDR strain with New World genetic background). The note with it: 7G8, read-out: In vitro activity (IC50 nM) 7G8.
Data set [3] deals with HepG2 cells. Kind of data set: HepG2 cytotoxicity assay. The note with it: Homo sapiens, HepG2, read-out: Cytotoxicity (nM) vs. HepG2. In a few lines:
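HepG2 cells kept in RPMI-1640 with 10% FBS (37 °C, 5% CO2) were seeded at 2 × 10^4/well and left to attach overnight. Test compound (10 mM DMSO stock) was serially diluted in medium and applied for 24–36 h. Cells then had fresh medium for 24 h more, then resazurin (final 10 μM) for 3 h. Fluorescence read at ex 560/em 590 nm. IC50 from nonlinear logistic regression.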

The test system of data set [4] is Plasmodium falciparum D6 (CQ-sensitive). The note with it: D6, read-out: In vitro activity (IC50 nM) D6.
Data set [5] concerns Plasmodium falciparum Dd2 (MDR strain with Old World genetic background). The note with it: DD2, read-out: In vitro activity (IC50 nM) Dd2.

SMILES strings stand for the structures.

The IC50 is the point on the concentration scale where inhibition reaches its midpoint. As to `O=c1c2cc(OC(F)(F)F)ccc2[nH]c2cc3ccccc3cc12` [2x, 2-(Trifluoromethoxy)benzo[b]acridin-12(5H)-one], in data set [1], the “antimalarial activity against all tested strains (in words)” value (from here on “antimalarial activity”) is on record as “excellent activity”. In data set [1], the “therapeutic index (the ratio of cytotoxicity to antimalarial therapeutic efficacy)” value is on record as “high”. For the same compound, the IC50 amounted to 16.5 nM in data set [2], 7.03 nM in data set [4] and 0.563 nM in data set [5]. The CC50 in data set [3] was greater than 200000 nM.

Turning to `COc1ccc2c(=O)c3cc(OC(F)(F)F)ccc3[nH]c2c1` [2d, 6-Methoxy-2-(trifluoromethoxy)acridin-9(10H)-one], in data set [1], the “antimalarial activity” value is “excellent activity”. Besides, the “therapeutic index (the ratio of cytotoxicity to antimalarial therapeutic efficacy)” value in data set [1] is “high”. Further, the IC50 came out at 1.51 nM in data set [2], 0.103 nM in data set [4] and 1.1 nM in data set [5]. For the same compound, the CC50 in data set [3] is greater than 200000 nM.

As to `O=c1c2cc(OCCCl)ccc2[nH]c2cc(F)cc(F)c12` [2u, 7-(2-Chloroethoxy)-1,3-difluoroacridin-9(10H)-one], in data set [1], the “antimalarial activity” value is “excellent activity”. For the same compound, the “therapeutic index (the ratio of cytotoxicity to antimalarial therapeutic efficacy)” value in data set [1] is “high”. The results for the IC50 in data set [2], in data set [4] and in data set [5] were 1.22 nM, 11.6 nM and 0.91 nM, respectively. The CC50 in data set [3] was greater than 200000 nM.

With `COc1cccc2c(=O)c3cc(OC(F)(F)F)ccc3[nH]c12` [2v, 5-Methoxy-2-(trifluoromethoxy)acridin-9(10H)-one], in data set [1], the “antimalarial activity” value is “excellent activity”. Moreover, the “therapeutic index (the ratio of cytotoxicity to antimalarial therapeutic efficacy)” value in data set [1] is “high”. Besides, the IC50 is 46.3 nM in data set [2], 27.7 nM in data set [4] and 15.5 nM in data set [5]. For the same compound, in data set [3], the CC50 came to 139000 nM.

With `COc1ccc2c(=O)c3cc([N+](=O)[O-])ccc3[nH]c2c1` [2j, 6-Methoxy-2-nitroacridin-9(10H)-one], the 50% inhibitory concentration (IC50) in data set [2] was 35 nM; in data set [4], 84.1 nM; in data set [5] it was 98.1 nM. Besides, the CC50 in data set [3] is greater than 200000 nM.

In the case of `COc1ccc2[nH]c3c(F)c(F)c(F)c(F)c3c(=O)c2c1` [2t, 1,2,3,4-Tetrafluoro-7-methoxyacridin-9(10H)-one], the 50% inhibitory concentration (IC50) in data set [2] was 393 nM; in data set [4], greater than 2500 nM; in data set [5], 1950 nM. Moreover, the CC50 in data set [3] is greater than 200000 nM.

As for `COc1ccc2c(=O)c3cc(S(=O)(=O)C(F)(F)F)ccc3[nH]c2c1` [2g, 6-Methoxy-2-((trifluoromethyl)sulfonyl)acridin-9(10H)-one], the “antimalarial activity” value in data set [1] is “excellent activity”. For the same compound, the “therapeutic index (the ratio of cytotoxicity to antimalarial therapeutic efficacy)” value in data set [1] is given as “high”. Further, the concentration for half-maximal inhibition (IC50) in data set [2] stood at 22.2 nM; in data set [4], 11.6 nM; in data set [5] it was 11.6 nM. Besides, in data set [3], the CC50 is greater than 200000 nM.

Consider `COc1ccc2c(=O)c3cc(C#N)ccc3[nH]c2c1` [2i, 6-Methoxy-9-oxo-9,10-dihydroacridine-2-carbonitrile], for which the IC50 in data set [2] was 228 nM; in data set [4] it was 100 nM; in data set [5], 177 nM. Besides, in data set [3], the CC50 is greater than 200000 nM.

With `Cc1ccc2[nH]c3ccc(OC(F)(F)F)cc3c(=O)c2c1` [2w, 2-Methyl-7-(trifluoromethoxy)acridin-9(10H)-one], the results for the concentration for half-maximal inhibition (IC50) in data set [2], in data set [4] and in data set [5] were 109 nM, 63.1 nM and 49.2 nM, respectively. Moreover, the CC50 in data set [3] is greater than 200000 nM.

For `COc1ccc2c(=O)c3cc(Oc4ccc(Cl)cc4)ccc3[nH]c2c1` [2e, 2-(4-Chlorophenoxy)-6-methoxyacridin-9(10H)-one], the “antimalarial activity” value in data set [1] is on record as “excellent activity”. Besides, the “therapeutic index (the ratio of cytotoxicity to antimalarial therapeutic efficacy)” value in data set [1] is given as “high”. Besides, the IC50 in data set [2] worked out at 13.5 nM; in data set [4] it was 8.84 nM; in data set [5], 11.7 nM. The CC50 in data set [3] is greater than 200000 nM.

Take `COc1ccc2c(=O)c3cccc(OC(F)(F)F)c3[nH]c2c1` [2f, 3-Methoxy-5-(trifluoromethoxy)acridin-9(10H)-one]: the values for the IC50 in data set [2], in data set [4] and in data set [5] were 1140 nM, 782 nM and 753 nM, respectively. Moreover, the CC50 in data set [3] is greater than 200000 nM.

As to `COc1ccc2[nH]c3cc(F)cc(F)c3c(=O)c2c1` [2s, 1,3-Difluoro-7-methoxyacridin-9(10H)-one], the “antimalarial activity” value in data set [1] was “excellent activity”. Also, the “therapeutic index (the ratio of cytotoxicity to antimalarial therapeutic efficacy)” value in data set [1] is given as “high”. The half-inhibitory concentration (IC50) in data set [2] was 0.2 nM; in data set [4], 0.05 nM; in data set [5], 0.29 nM. The CC50 in data set [3] was greater than 200000 nM.

Take `O=C1C(O)=C([C@H]2CC[C@H](c3ccc(Cl)cc3)CC2)C(=O)c2ccccc21` [ATV, atovaquone, reference compound]: the IC50 in data set [4] and in data set [5] was 0.1 nM in each case.

Take `CCN(CC)CCCC(C)Nc1ccnc2cc(Cl)ccc12` (centres unmarked) [CQ, chloroquine, reference compound]: the half-maximal inhibitory concentration (IC50) in data set [2] turned out to be 172 nM.

Turning to `CCN(CC)CCn1c2ccc([N+](=O)[O-])cc2c(=O)c2ccc(OC)cc21` [2l, 10-(2-(Diethylamino)ethyl)-6-methoxy-2-nitroacridin-9(10H)-one], the half-inhibitory concentration (IC50) was found to be 462 nM in data set [2], 405 nM in data set [4] and 684 nM in data set [5]. Moreover, the CC50 in data set [3] was 12300 nM.

For `COc1ccc2[nH]c3c(OC(F)(F)F)cccc3c(=O)c2c1` [2q, 2-Methoxy-5-(trifluoromethoxy)acridin-9(10H)-one], the results for the IC50 in data set [2], in data set [4] and in data set [5] were greater than 2500 nM, 1490 nM and 1680 nM, respectively. Also, the CC50 in data set [3] was greater than 200000 nM.

On to `COc1ccc2[nH]c3ccc(OC(F)(F)F)cc3c(=O)c2c1` [2o, 2-Methoxy-7-(trifluoromethoxy)acridin-9(10H)-one], for which the half-maximal inhibitory concentration (IC50) in data set [2] is 437 nM; in data set [4], 632 nM; in data set [5] it was 425 nM. In addition, the CC50 in data set [3] is greater than 200000 nM.

For `COc1ccc2[nH]c3ccc(C#N)cc3c(=O)c2c1` [2r, 7-Methoxy-9-oxo-9,10-dihydroacridine-2-carbonitrile], the concentration for half-maximal inhibition (IC50) in data set [2] was greater than 2500 nM; in data set [4], 983 nM; in data set [5], 932 nM. For the same compound, the CC50 in data set [3] was greater than 200000 nM.

For `COc1ccc2c(=O)c3c(F)c(F)c(F)c(F)c3[nH]c2c1` [2n, 1,2,3,4-Tetrafluoro-6-methoxyacridin-9(10H)-one], the values for the IC50 in data set [2], in data set [4] and in data set [5] were 41.8 nM, 257 nM and 325 nM, respectively. In addition, the CC50 in data set [3] was greater than 200000 nM.

In the case of `COc1ccc2[nH]c3ccc(Oc4ccc(Cl)cc4)cc3c(=O)c2c1` [2p, 2-(4-Chlorophenoxy)-7-methoxyacridin-9(10H)-one], the concentration for half-maximal inhibition (IC50) in data set [2] came out at 911 nM; in data set [4], 573 nM; in data set [5], 513 nM. Moreover, in data set [3], the CC50 is greater than 200000 nM.
